Among all 190,000 compounds or so, about 10 (0.005%) were called active. The sample as a whole holds a higher share of actives than the screen did. Unmarked numbers belong to inactive results.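 How the source made its calls: active means diaphorase activity raised at least twofold by the compound at 20 µM; inactive means activation factor below 2.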
Experiment: compounds boosting diaphorase resazurin reduction – biochemical, uHTS, resorufin fluorescence, counter-screen for diaphorase-coupled primary assays, primary screen (AID 1229)
Conditions: Diaphorase/resazurin coupled assay, 16 min, at 20 µM, stronger effect = higher value, 1 = vehicle wells, 0 = NADH-free wells
In short: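 System – purified diaphorase enzyme from Clostridium kluyveri · Input – enzyme 0.07 U/mL final · Also added – final NADH 0.114 mM, resazurin 0.1 mM · Measured by – fluorescence of resorufin, 544 nm excitation, 590 nm emission · Timing – 16 min enzyme reaction, ambient temperature · Measure – resorufin increase flagging diaphorase activators or reducers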

Compound | activation factor
O=C(C1CC1)N1N=C2CCCCC2C1(O)C(F)(F)F (stereo not given) | 0.9
COC(=O)/C(C#N)=C/c1occc1C | 0.9
CN(C)c1ccc(C2Nc3ccccc3C(=O)N2NS(=O)(=O)c2ccccc2)cc1 (stereo not given) | 0.9
COC(=O)/C=C\C(=O)Nc1cccc([N+](=O)[O-])c1 | 1.1
COc1ccc(CN2CCN(Cc3cn(C)nc3-c3ccccc3)CC2CCO)c(C)c1C (stereo not given) | 1
CCC1S/C(=N/N=C/c2ccco2)NC1=O (stereo not given) | 0.9
O=C(NCc1ccccc1)C1=C[C@@H](c2ccc(C(F)(F)F)cc2)C[C@@H](OCc2ccc(CO)cc2)O1 | 0.6
Nc1[nH]c(=S)nc2nc(-c3ccccc3)c(-c3ccccc3)nc12 | 0.8
O=C(C1=C[C@H](c2coc3ccccc3c2=O)C[C@H](OCc2ccc(CO)cc2)O1)N1CCOCC1 | 0.8
O=c1cc(CO)oc(C(Nc2cccc(C(F)(F)F)c2)c2ccccn2)c1O (stereo not given) | 0.7
Cc1cc(Cl)ccc1NC(=S)NCCCN1CCCC1=O | 1
COC(=O)CSc1ccc2nnc(CCNS(=O)(=O)c3ccc(C)cc3)n2n1 | 0.7
C=CCNCCCCOc1ccccc1 | 1.1
CC(=O)Nc1ccc(S(=O)(=O)Nc2ccc(-c3ccc4nnc(C)n4n3)cc2)cc1 | 1.1
Cc1ccc(OCCOCCOc2ccc(Br)cc2/C=N\NC(=O)c2ccncc2)cc1 | 0.8
[O-][n+]1onc2c1CCc1[nH]c(-c3ccccc3)nc1-2 | 0.9
CCOc1ccc(OCc2cccc(C(=O)N(CC)CC)c2)cc1 | 0.8
CCCNCc1cc(OCC)c(OCC(=O)Nc2ccccc2)cc1Br | 0.9
COC(=O)CCc1sc(Nc2ccc(Br)cc2)nc1-c1ccc(OC)cc1 | 0.8
CCCOc1ccc(NC(=O)CC2C(=O)N(C)C(=S)N2Cc2ccc3c(c2)OCO3)cc1 (stereo not given) | 0.8
CC(C)CNC(=O)/C=C/C(=O)O | 1
Cc1ccccc1C(CC(=O)c1cccs1)C(C#N)C#N (stereo not given) | 0.9

Compound | activation factor
COc1ccc(O)c(C(=O)c2cnc3c(c2)c(-c2ccc(F)cc2)c(C#N)c(=O)n3C)c1 | 0.9
CCOC(=O)c1c(/N=C/c2cc(C)ccc2O)sc2c1CCC2 | 1
O=C1/C(=C/c2cccs2)CCC1C1CCCC1 (stereo not given) | 0.9
CN1CCNC(=O)C1CC(=O)N1CC=C(c2ccc(F)cc2)CC1 (stereo not given) | 0.9
CCCN(CC(=O)Nc1ccc(OC)c(OC)c1)CC(=O)Nc1ccc(F)c(F)c1F | 0.9
O=C(Nc1ccc(F)cc1)N1CCN(c2ccc(F)cc2)CC1 | 0.9
CC(=O)C1=C(O)C(=O)N(c2cccnc2)C1c1ccc([N+](=O)[O-])cc1 (stereo not given) | 0.9
Cc1ccc(NC(=O)Nc2ccccc2)c(Br)c1 | 0.9
O=C(CSc1ccc(-c2ccccc2)nn1)NCC1CCCO1 (stereo not given) | 1.1
COc1ccc(OC)c(S(=O)(=O)NCCC(C)C)c1 | 1.1
Cc1cc(NC(=O)CSc2nc3ccccc3n2CC(C)C)no1 | 0.8
Cc1cc(C)n2nc(SCC(N)=O)nc2n1 | 1
O=C(COC(=O)c1ccc(Cl)nc1)NCc1ccc2c(c1)OCO2 | 1
Cc1cc2c(C)nc(N/N=C/c3ccccc3)nc2o1 | 0.9
Cc1ccc(/C(N)=N/OC(=O)COc2ccc(Cl)c(C)c2)cc1 | 0.9
CCCN=C1NC(=O)C(CC(=O)NCCc2ccc(OC)c(OC)c2)S1 (stereo not given) | 0.9
COc1cccc(CC2(CO)CCN(Cc3cnc(-c4cccc(C)c4)nc3)CC2)c1 | 0.7
O=S(=O)(NC1CC1)c1ccc2c3c(cccc13)CC2 | 1
CC1=C[C@H]2Cc3cc(C)cc(C)c3S(=O)(=O)[C@@H]2C=C1 | 0.9
CCn1c(SCC(=O)Nc2ccc(C)cc2)nc2nc3c(cc2c1=O)CCCC3 | 0.9
CC(C)Oc1c(Br)cc(Br)cc1/C=N/NC(N)=S | 1
Cc1c(C2=CCN(S(=O)(=O)c3ccc(Cl)cc3)CC2)c2ccccc2n1C | 0.9

Compound | activation factor
Cc1cc(C)cc(OCC(=O)NNC(=O)CCN2C(=O)c3ccccc3C2=O)c1 | 0.9
CCn1c(COc2c(C)cccc2C)nnc1SCc1nc2ccccc2c(=O)[nH]1 | 0.7
Cc1cc(C)cc(OCC(=O)NCc2cc(C)nc3ccccc23)c1 | 1
COc1cc2[nH]c(=S)n(Cc3ccc(F)cc3)c(=O)c2cc1OC | 0.9
C/C=C/c1ccc(OCCCCN2CCC(C)CC2)c(OC)c1 | 1
CC(=O)Nc1ccc(-c2csc(NC=C3C(=O)OC(C)(C)OC3=O)n2)cc1 | 0.9
CNC(=O)c1ccc(NC(=O)c2cccc(C(F)(F)F)c2)cc1 | 0.9
CC(C(=O)O)n1cnc2sc3c(c2c1=O)CCCC3 (stereo not given) | 0.9
Oc1c(Br)cccc1/C=N/Nc1c(F)c(F)c(F)c(F)c1F | 1
COc1ccc(/C=C(\C#N)C(=O)NCCCn2ccnc2)cc1 | 1
O=C(Cc1cccs1)Nc1nnc(SCc2ccc(F)cc2)s1 | 0.9
CNC(=O)COc1ccc(S(=O)(=O)Nc2ccccc2)cc1 | 0.8
O=C(NC(=S)Nc1ccc(S(=O)(=O)Nc2ncccn2)cc1)c1cccc(Br)c1 | 0.9
CCN(CC)CCNCc1ccc(OCc2ccc(Cl)nc2)c(OC)c1 | 1.1
N/C(=N\OC(=O)CCc1ccccc1)c1cccnc1 | 1
Cc1ccc(S(=O)(=O)Cc2cc(-c3ccc(Cl)cc3)no2)cc1 | 0.8
O=C(O)COc1ccc(/C=N/O)cc1Br | 0.9
O=C(Nc1ccc(Cl)cn1)c1ccc2c(c1)OCCO2 | 1
Cc1ccnc(NC(=O)CCC(=O)N(CC(=O)NCCc2ccccc2)Cc2cccs2)c1 | 1
CNc1[nH]ncc1[N+](=O)[O-] | 1
O=C(Nc1ccccc1Cc1ccccc1)c1ccc2c(c1)SC1=NS(=O)(=O)CCN12 | 0.9
CCOC(=O)CSc1nc(C)cc2c1C(=O)OC2 | 1

Compound | activation factor
CCCCn1c(N)c(N2CCOCC2)c(=O)n(CC(=O)NCCc2ccccc2)c1=O | 1
COc1ccc([N+](=O)[O-])cc1NC(=O)c1ccc(N(Cc2ccccc2C)S(C)(=O)=O)cc1 | 0.9
NC(N)=N/N=C/c1ccc(Cl)c([N+](=O)[O-])c1 | 1
O=C(NNC(=S)Nc1ccccc1)c1cccc(S(=O)(=O)N2CCOCC2)c1 | 0.9
CCCCOc1ccc(C(=O)N/C(=C/C=C/c2ccccc2)C(=O)N2CCOCC2)cc1 | 0.8
CCC(C)N(C(=O)COC(=O)C1C(C(=O)OC)=C(C)NC(C)=C1C(=O)OC)C1CCS(=O)(=O)C1 (stereo not given) | 0.9
NC(=O)C[C@@H]1NC(=O)CNC(=O)c2cc([N+](=O)[O-])cc(I)c2NCCC(C(N)=O)NC1=O (stereo not given in full) | 1.1
N#Cc1c(NC(=O)C2CCCO2)sc2c1CCCCC2 (stereo not given) | 1
Cc1cc(Cl)ccc1C(=O)C1CCCN(C(=O)CCN2CCCO2)C1 (stereo not given) | 1
Cc1cc(NS(=O)(=O)c2ccc(NC(=O)c3cccc(OC(F)F)c3)cc2)nc(C)n1 | 1
CN(C)S(=O)(=O)c1ccc(N2CCCC2=O)c([N+](=O)[O-])c1 | 0.9
O=C(O)c1cccc(NC(=O)c2cc(-c3cccc(Cl)c3)nc3ccccc23)c1 | 0.8
C#CCOCCOCCOCCNc1nc(N2CCN(C(=O)[C@H](CCCCN)n3cc([C@@H](N)C(C)CC)nn3)CC2)nc(N2CCN(C(=O)[C@H](Cc3ccc(O)cc3)n3cc([C@@H](N)C(C)CC)nn3)CC2)n1 (stereo not given in full) | 1.7
O=C(CNC(=O)c1ccccc1)NCC(=O)OCC(=O)c1ccccc1 | 1.1
Cn1cnnc1SCc1nnc(-c2ccccc2Br)o1 | 1
CO/N=C(\N)c1ccc([N+](=O)[O-])cc1 | 0.9
O=C(NC1CCCC1)C(NS(=O)(=O)c1ccc(Br)s1)c1ccccc1 (stereo not given) | 0.9
CN(C(=O)CSc1nnc(-c2n[nH]c3ccccc23)o1)c1ccccc1 | 0.8
O=C1CC(=O)Nc2cc(S(=O)(=O)N3CCN(c4cccc(C(F)(F)F)c4)CC3)ccc2N1 | 1
Cc1cc(C(=O)NNC(=S)NC(C)c2ccccc2)cs1 (stereo not given) | 1
Cc1ccc(C(=O)N/C(=C\c2cccs2)C(=O)NCCc2ccccn2)cc1C | 0.7
CCOC(=O)C(NC(=O)CC(C)C)(Nc1sc2c(c1C(N)=O)CCCC2)C(F)(F)F (stereo not given) | 0.9

Compound | activation factor
Cc1cc(C)nc(SCC(=O)N(C)C)n1 | 1
COCCN1C(=O)N[C@@H](c2ccccc2)C(C(=O)OC)=C1C | 1
C[n+]1ccc(/C=C/c2c[nH]c3ccccc23)cc1 | 1
O=C(Nc1ccc2c(c1)OCO2)c1sc2cc(Cl)ccc2c1Cl | 1
CCCc1nnc(SCC(=O)N2C(C)CCCC2C)n1CC (stereo not given) | 0.9
CN1C=CC=C/C1=C1\SC(=S)N(Cc2ccccc2)C1=O | 1
O=C(/C(=C/c1cccc(Cl)c1)c1nc2ccccc2[nH]1)c1ccccc1 | 0.9
CONc1nc2nonc2nc1NOC | 0.9
NC(N)=N/N=C/c1ccc(OCc2ccc(Cl)cc2Cl)cc1 | 2.2 (active)
CC(=O)N(CN1C(=O)C2C3C=CC(C3)C2C1=O)c1cccc(Cl)c1 (stereo not given) | 1.1
CCOc1ccc(C(=O)NC(=S)Nc2ccc(N3CCOCC3)c(Cl)c2)cc1[N+](=O)[O-] | 0.8
Cc1ccc(NC(=S)N(CCCN2CCCC2)Cc2cccn2Cc2ccc(Cl)cc2)cc1 | 1
CC(C)CCN1CCN(Cc2ccc(C(F)(F)F)cc2)CC1CCO (stereo not given) | 1
COc1ccc(-c2csc(-c3cccs3)n2)cc1OC | 0.8
Cc1ccc(NN=Nc2nc3c([nH]2)c(=O)n(C)c(=O)n3C)cc1 | 0.6
COc1ccc(NS(=O)(=O)c2cc(NC(=O)C3CCCCC3)ccc2N2CCOCC2)cc1 | 1.1
Cc1cccc(C(=O)OCC(=O)NCC(C)C)c1O | 0.9
NC1=NN(c2cccc(C(=O)O)c2)C(=O)C1 | 0.9
CCOc1ccc(Oc2nc(C)cc(OC)n2)nn1 | 0.9
Cc1cccc(-n2c(=O)c3c(C)c(C)sc3n(CC(N)=O)c2=O)c1 | 1.1
COc1cccc(-n2nc(C(=O)N3CCN(Cc4ccccc4)CC3)c3ccccc3c2=O)c1 | 0.8
Cc1cccc(OCCNC(=O)CSc2ccc(C(F)(F)F)cc2[N+](=O)[O-])c1 | 0.9

From PubChem BioAssay AID1229 (Sanford-Burnham Center for Chemical Genomics, 2008)
